Test results published in ChEMBL document CHEMBL4017498, “Pilot in Vivo Structure-Activity Relationship of Dihydromethysticin in Blocking 4-(Methylnitrosamino)-1-(3-pyridyl)-1-butanone-Induced O6-Methylguanine and Lung Tumor in A/J Mice” (J Med Chem, 2017).

Assays:
[1] = test system: Mus musculus; test: Reduction in NNK-induced O6-methylguanine DNA adduct formation in A/J mouse lung at 200 ppm administered with AIN-93 G powder for 7 days followed by NNK-induction on day 7 post dose measured after 4 hrs by LC-ESI-MS/MS method relative to control; type: functional; parameters: scale not given: the % may be the effect or the level left
Method in brief: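 Female A/J mice (6–7 weeks, one-week acclimation) fed AIN-93G powdered diet with 200 ppm compound from Day 0 (ethanol-processed diet for controls; n=3 per treatment, n=6 NNK control). Single i.p. NNK, 100 mg/kg in saline, on Day 7; lungs collected 4 h later. DNA isolated from half lung; O6-mG quantified by LC-MS/MS. Mean ± SD; one-way ANOVA with Dunnett's test versus NNK control.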

[2] = test system: Mus musculus; test: Reduction in NNK-induced long-term lung adenoma formation in A/J mouse at 25 ppm administered with AIN-M powder […] followed by NNK induction on day 7 at 100 mg/kg during compound dosing and […] post last dose measured after day 119 relative to control; type: functional; parameters: scale not given: the % may be the effect or the level left
Method in brief: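 Female A/J mice fed AIN-93G powder diet with compound at 25 ppm (added in ethanol, vacuum-dried, dose checked by HPLC). NNK in saline given i.p. at 100 and 67 mg/kg on Day 7 and Day 14. Treated diet stopped 24 h after the last NNK, then AIN-M diet. On Day 119, surface lung adenomas were counted blinded by a pathologist. Mean ± SD; one-way ANOVA with Dunnett's test vs NNK control.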

[3] = test system: Mus musculus; test: Toxicity in NNK-induced long-term lung adenoma A/J mouse model assessed as effect on body weight at 25 ppm administered with AIN-M powder […] followed by NNK induction on day 7 at 100 mg/kg during compound dosing and […] at 67 mg/kg post last dose measured every once a week during compound dosing; type: organism-based; conditions: in vivo, po
Method in brief: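 Female A/J mice fed AIN-93G diet with compound at 25 ppm. NNK given i.p. at 100 mg/kg on Day 7 and 67 mg/kg on Day 14. Treated diet ended 24 h after the last NNK, followed by AIN-M diet. Bodyweight recorded once weekly and food intake twice weekly through Day 119.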

[4] = test system: Mus musculus; test: Toxicity in NNK-induced long-term lung adenoma A/J mouse model assessed as effect on liver weight at 25 ppm administered with AIN-M powder […] followed by NNK induction on day 7 at 100 mg/kg during compound dosing and […] post last dose measured after day 119; type: organism-based; conditions: in vivo, po
Method in brief: (§1)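 Female A/J mice fed AIN-93G diet with compound at 25 ppm. NNK given i.p. at 100 and 67 mg/kg on Day 7 and Day 14. Switched to AIN-M diet 24 h after the last NNK. On Day 119, mice were weighed, euthanized with CO2, and livers excised and weighed. Relative liver weight is liver weight divided by bodyweight for each mouse.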

[5] = test system: Mus musculus; test: Toxicity in NNK-induced long-term lung adenoma A/J mouse model assessed as effect on liver weight at 25 ppm administered with AIN-M powder for […] followed by NNK induction on day 7 at 100 mg/kg during compound dosing and […] post last dose measured after day 119 relative to body weight; type: organism-based; conditions: in vivo, po; method in brief: as §1
[6] = Drug level in mouse liver microsomes treated with (+)DHM assessed as CYP450-mediated compound formation by LC-MS/MS method; type: ADME
[7] = test system: Liver; test: Drug level in mouse liver microsomes treated with (+)DHM by LC-MS/MS method; type: ADME, microsome
[8] = test system: Liver; test: Drug metabolism in mouse liver microsomes assessed as 7-(benzo[d][1,3]dioxol-5-yl)-5-hydroxy-3-methoxyhept-2-enoic acid formation by LC-MS/MS method; type: ADME, microsome
[9] = Drug metabolism in mouse liver microsomes assessed as CYP450-mediated 7-(3,4-dihydroxyphenyl)-5-hydroxy-3-methoxyhept-2-enoic acid formation by LC-MS/MS method; type: ADME

| SMILES | Activity [1] | Activity [2] | Activity [3] | Activity [4] | Activity [5] | other results |
| --- | --- | --- | --- | --- | --- | --- |
| COC1=CC(=O)OC(CCc2ccc3c(c2)CCC3)C1 (stereo not given) | 29.6% | 10.1% | Non-Toxic | Non-Toxic | Non-Toxic |  |
| CO/C(=C/C(=O)O)CC(O)CCc1ccc(O)c(O)c1 (stereo not given) |  |  |  |  |  | Drug metabolism [6]: Metabolite_Detected |
| COC1=CC(=O)CC(CCc2ccc3c(c2)CCC3)C1 (stereo not given) | 11.8% |  |  |  |  |  |
| COC1=CC(=O)CC(CCc2ccc3c(c2)OCO3)C1 (stereo not given) | 63.8% | 89.4% | Non-Toxic | Non-Toxic | Non-Toxic |  |
| CO/C(=C/C(=O)O)CC(O)CCc1ccc2c(c1)OCO2 (stereo not given) |  |  |  |  |  | Drug metabolism [7]: Metabolite_Detected |
| COC1=CC(=O)OC(CCc2ccccc2)C1 (racemic) | 16.4% | 6.3% | Non-Toxic | Non-Toxic | Non-Toxic |  |
| COC1=CC(=O)OC(CCc2ccc3c(c2)OCO3)C1 (racemic) | 72.3% | 94.2% | Non-Toxic | Non-Toxic | Non-Toxic |  |
| COC1=CC(=O)O[C@@H](CCc2ccc3c(c2)OCO3)C1 [DIHYDROMETHYSTICIN] |  |  |  |  |  | Drug metabolism [8]: Metabolite_Detected; Drug metabolism [9]: Metabolite_Detected |
